Only some compounds are listed: those with a hit (about 2% of all), similar ones and a draw of the others.
STEP inh = STEP phosphatase inhibitors, primary screen, biochemical, fluorescence intensity, uHTS. Tyrosine-protein phosphatase non-receptor type 5 (Homo sapiens), P54829. recombinant STEP, OMFP fluorogenic substrate. inhibition, % at 20 µM. 360,000 tested, 0.25% active;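 active = inhibition at 20 µM, scaled per plate between control wells, above about 37%, limit read from the data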
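Assay system: isolated STEP enzyme / Timing: 20 min at room temperature, dark / Doses: 20 µM, 1% DMSO / Technique: fluorescence intensity, excitation 480 nm, emission 540 nm / Reagent: fluorogenic phosphatase substrate OMFP at 25 µM final / Measure: percent inhibition scaled to no-enzyme and uninhibited-enzyme controls, plate-pattern corrected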
Rpn11 block = Rpn11 (PSMD14) deubiquitinase inhibitors, primary screen, biochemical, fluorescence polarization, uHTS; 26S proteasome non-ATPase regulatory subunit 14 (Homo sapiens), O00487; human 26S proteasome, Ub4-pepOG fluorescence polarization; 20S core pre-blocked with epoxomicin; inhibition, % at 20 µM; 360,000 tested, 0.59% active;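 active = inhibition at 20 µM, scaled to each plate's controls, above about 33%, limit read from the data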
Target sequence (O00487 whole entry, looked up): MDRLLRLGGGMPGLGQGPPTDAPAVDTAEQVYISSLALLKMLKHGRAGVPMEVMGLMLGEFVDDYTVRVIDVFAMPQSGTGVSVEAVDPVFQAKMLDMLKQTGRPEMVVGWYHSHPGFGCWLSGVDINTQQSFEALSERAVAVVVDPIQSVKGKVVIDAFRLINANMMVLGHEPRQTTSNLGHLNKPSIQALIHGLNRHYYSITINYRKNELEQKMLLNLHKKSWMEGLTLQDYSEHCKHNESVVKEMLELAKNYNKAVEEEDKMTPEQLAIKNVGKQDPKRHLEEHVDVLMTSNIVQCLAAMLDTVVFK
DNMT1 inh = human DNMT1 methyltransferase inhibitors, primary screen, biochemical, molecular beacon, fluorescence, HinP1I cleavage, uHTS; DNA (cytosine-5)-methyltransferase 1 (Homo sapiens), P26358; AID 588458, 2011; 360,000 tested, 0.83% active; inhibition (reported as % activation of signal), % at 10 µM; in the data active = inhibition above about 50%
LMPTP inh = LMPTP phosphatase inhibitors, primary screen, biochemical, fluorescence intensity, uHTS. Low molecular weight phosphotyrosine protein phosphatase (Homo sapiens), P24666. recombinant LMPTP-A, OMFP fluorogenic substrate. inhibition, % at 20 µM. 360,000 tested, 0.22% active;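 active = compounds that cut the enzyme signal by at least half of the control window in the single-dose screen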
Target sequence (P24666 whole entry, looked up): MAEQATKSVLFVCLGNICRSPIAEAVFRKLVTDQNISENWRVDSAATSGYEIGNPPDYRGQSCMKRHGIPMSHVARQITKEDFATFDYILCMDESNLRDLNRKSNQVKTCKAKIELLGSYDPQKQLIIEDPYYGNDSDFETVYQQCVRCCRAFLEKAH
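Test system: LMPTP-A phosphatase enzyme; input: 0.625 nM LMPTP-A final; reagent: OMFP substrate, 400 µM final; compound dosing: 20 µM single dose, 3% DMSO; incubation: 50 min dark incubation at room temperature; measured by: endpoint fluorescence intensity from OMFP dephosphorylation; measure: % inhibition relative to no-enzyme and uninhibited control wells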
Scp-1 inhibitor = Scp-1 phosphatase inhibitors, primary screen, biochemical, colorimetric, uHTS; Carboxy-terminal domain RNA polymerase II polypeptide A small phosphatase 1 (Homo …; Recombinant Scp1, phosphopeptide, malachite green phosphate absorbance; inhibition, % at 20 µM; 340,000 tested, 0.88% active; AID 493091, 2011;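 active = inhibition above about 50% at 20 µM, limit read from the data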
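System: SCP-1 catalytic domain; Reagent: Phospho 17-mer peptide substrate; Doses: one concentration, 20 µM, with 1.0% DMSO; Incubation: 45 min room-temperature reaction, 5 min colour, 30 min stabiliser; Signal: Phosphate-binding colour reagent, absorbance read at 630 nm.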
Scp1 confirm = Scp-1 phosphatase inhibitors, retest, confirmation, biochemical, colorimetric, single concentration. shares compounds with Scp-1 inhibitor. recombinant SCP-1 catalytic domain, phosphate release, malachite green absorbance. inhibition, % at 20 µM. 2,500 tested, 61% active. AID 540281, 2011
Scp-1 MG ctr = colorimetric readout interference by compounds, confirmation, artefact control for Scp-1 inhibitor project, biochemical, single concentration; 2,500 tested, under 10 active; Colorimetric interference counterscreen, malachite green absorbance 630 nm; AID 540313, 2011; shares compounds with Scp-1 inhibitor; apparent inhibition (interference), % at 20 µM;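 note: compounds added after enzyme reaction finished so only phosphate colour detection is probed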
Scp-1 Tm shift = Scp-1 binding by thermal shift, confirmation, orthogonal assay for Scp-1 inhibitor project, biophysical, differential scanning fluorimetry; shares compounds with Scp-1 inhibitor; Recombinant SCP1, Sypro Orange thermal shift Tm; thermal shift relative to vanadate control, % at 40 µM; 1,500 tested, 25% active;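 active = substances whose mean melting-temperature shift, as a percentage of the reference inhibitor's shift, reaches about 5.3%, limit read from the data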
Large screens that a line does not name were inactive (follow-up assays come after a bar, where shown).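 Rule for the calls, unless noted: active = inhibition of at least 30% at 20 µM; inactive = the rest.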

O=C(c1cccc(NS(=O)(=O)c2ccc(F)c(F)c2)c1)N1CCCCC1	none
CC1CCCCN1C(=S)NCc1ccco1 (stereo unspecified)	none
COc1ccc(CNC(=O)C2CCC(CNc3c(N4CCC(C)CC4)c(=O)c3=O)CC2)cc1 (stereo unspecified)	none
O=C1CCN(Cc2ccccc2)S(=O)(=O)c2ccc(F)cc21	Scp-1 inhibitor 52 | Scp1 confirm inactive | Scp-1 MG ctr inactive
O=C(CCCN1C(=O)/C(=C\c2ccccc2)SC1=S)Nc1ccc(O)cc1C(=O)O	none
Cc1ccn2c(=O)nc(SCC(=O)NCc3ccco3)nc2c1	Scp-1 inhibitor 72 | Scp1 confirm 35 | Scp-1 MG ctr inactive | Scp-1 Tm shift inactive
CCCc1ccc(C(=O)NNc2ccc(F)cc2)cc1	none
Oc1ccccc1C=NNC(=S)Nc1ccc(F)cc1	none
O=C(Nc1ccccc1Cl)c1ccc2ccccc2c1	none
CC(=O)c1ccccc1C(=O)N1CCCC(N2CCN(Cc3ccc4c(c3)OCO4)CC2)C1 (stereo unspecified)	Scp-1 inhibitor 65 | Scp1 confirm inactive | Scp-1 MG ctr inactive
Cn1c(NNC(=O)c2cccc3ccccc23)cc(=O)n(C)c1=O	none | Scp1 confirm inactive | Scp-1 MG ctr inactive
CCOC(=O)Cn1c2[n+](c3ccccc31)CC(O)CS2 (stereo unspecified)	Scp-1 inhibitor 102 | Scp1 confirm 91 | Scp-1 MG ctr inactive | Scp-1 Tm shift inactive
C[C@H](CO)N1C[C@H](C)[C@@H](CN(C)S(=O)(=O)c2cccs2)Oc2c(NS(=O)(=O)c3ccc(F)cc3)cccc2C1=O	none
C[C@H](CO)N1C[C@H](C)[C@@H](CN(C)Cc2ccc(Cl)c(Cl)c2)Oc2c(NC(=O)c3ccncc3)cccc2C1=O	Scp-1 inhibitor 54 | Scp1 confirm inactive | Scp-1 MG ctr inactive
N#CCC(=O)Nc1ccc(C(=O)OCC(=O)Nc2ccc3ccccc3c2)cc1	Scp-1 inhibitor 52 | Scp1 confirm 57 | Scp-1 MG ctr inactive | Scp-1 Tm shift 25
CCOc1ccc(NC(=O)c2ccc(NC(=O)c3ccc(NC(N)=O)cc3)cc2)cc1	Rpn11 block 106, DNMT1 inh 56, Scp-1 inhibitor 59 | Scp1 confirm 35 | Scp-1 MG ctr inactive | Scp-1 Tm shift 8.0
Cc1[nH]c2ccccc2c1N=Nc1cc(C(=O)O)cc(C(=O)O)c1	Scp-1 inhibitor 52.5 | Scp1 confirm inactive | Scp-1 MG ctr inactive
O=C(N/N=C/c1cccc(OC(=O)c2ccc3c(c2)OCO3)c1)c1cncc(Br)c1	none
Fc1ccc(Sc2ccccc2CNC2=NCCN2)cc1	Scp-1 inhibitor 52 | Scp1 confirm 84 | Scp-1 MG ctr inactive | Scp-1 Tm shift inactive
CCOC(=O)C1=C(c2ccccc2)N=C2SCC(=O)N2C1c1ccc2c(c1)OCO2 (stereo unspecified)	none
C[n+]1c(/C=C/c2ccc(O)cc2)ccc2ccccc21	Scp-1 inhibitor 51 | Scp1 confirm inactive | Scp-1 MG ctr inactive
